The source of these data is ChEMBL document CHEMBL1154342, “Scaffold-based design and synthesis of potent N-type calcium channel blockers” (Bioorg Med Chem Lett, 2009).

SMILES strings stand for the structures. Calls of active or inactive are those of the source. The calls are words filed in the database; no cut-off is given here.

Data set [1] can be described thus: Blocking of rat Voltage-dependent L-type calcium channel alpha1c/alpha2delta-1/beta1b activity expressed in HEK293 cells assessed as whole cell current by whole cell patch clamp assay. Format: cell-based. An outline of the steps:
(§1)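 HEK293 cells transiently transfected with rat channel subunits and recorded 24–72 h later. Whole-cell patch clamp used barium as the charge carrier. Currents were elicited from a holding potential of −100 mV to the peak of each channel's current–voltage relation. Each compound was tested on 3–5 cells per subtype.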
(The patch-clamp technique gives a direct electrical read-out from membranes.)

The target of data set [2] is Voltage-dependent L-type calcium channel subunit beta-1/alpha-1B/alpha-2/delta-1 (Rattus norvegicus, UniProt Q02294). Briefly: Blocking of rat N-type calcium channel alpha-1B/alpha-2-delta-1/beta-1b activity expressed in HEK293 cells assessed as whole cell current by whole cell patch clamp assay. Format: cell-based. An outline of the steps:
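HEK293 cells transiently transfected with rat channel subunits, recorded 24–72 h post-transfection. Whole-cell patch clamp with barium as charge carrier; currents elicited from a holding potential of −100 mV to the peak of the current–voltage relation. Each compound tested on 3–5 cells; IC50 estimated.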

For data set [3], the species on record is Rattus norvegicus. Kind of data set: Selectivity ratio of IC50 for rat Voltage-dependent L-type calcium channel to IC50 for rat N-type calcium channel. An outline of the steps: as §1
The nature of data set [4]: AUC (0 to infinity) in rat at 2 mg/kg, iv. As to conditions: plasma. The format is ADME, organism-based. Also on record: time infinity, dose 2 mg/kg, route intravenous. An outline of the steps:
(§2)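 Rats given a single dose by vein (2 mg/kg) or by mouth (10 mg/kg). Plasma sampled, with AUC taken to 8 h and extrapolated to infinity. Cmax is the highest observed concentration, and Tmax is the time to it. Half-life, apparent volume of distribution, plasma clearance and oral bioavailability were also derived. Values are given as mean with standard error.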

A short description of data set [5]: AUC (0 to infinity) in rat at 10 mg/kg, po. The following applies: plasma.
Data set [6] can be described thus: Oral bioavailability in rat at 10 mg/kg, po. As to conditions: in vivo.
Data set [7] is described as follows: AUC (0 to 8 hrs) in rat at 2 mg/kg, iv. Format: ADME, organism-based. Also on record: time < 8 hr, dose 2 mg/kg, route intravenous. As to conditions: plasma. An outline of the steps:
as §2

The test system of data set [8] is Rattus norvegicus. Briefly: Apparent oral clearance in rat at 10 mg/kg, po. As to conditions: in vivo.
Data set [9] in a line: Volume of distribution at steady state in rat at 2 mg/kg, iv. Format: ADME, organism-based. Also on record: dose 2 mg/kg, route intravenous. As to conditions: in vivo, read-out: Vdss. The method, boiled down:
as §2

Data set [10] can be described thus: Cmax in rat at 10 mg/kg, po. The following applies: in vivo.
A short description of data set [11]: Half life in rat at 10 mg/kg, po. The following applies: in vivo.
Data set [12] is described as follows: AUC (0 to 8 hrs) in rat at 10 mg/kg, po. The following applies: plasma.
Data set [13] in a line: Half life in rat at 2 mg/kg, iv. Format: ADME, organism-based. Also on record: dose 2 mg/kg, route intravenous. The following applies: in vivo. An outline of the steps:
as §2

Data set [14] can be described thus: Cmax in rat at 2 mg/kg, iv. The format is ADME, organism-based. Also on record: dose 2 mg/kg, route intravenous. The following applies: in vivo. The method, boiled down:
as §2

Data set [15] concerns Rattus norvegicus. Briefly: Analgesic activity against phse 2A portion of rat formalin-induced inflammatory pain model assessed as flinches at 25 mg/kg, ip. The format is functional, organism-based. Also on record: dose 25 mg/kg. The method, boiled down: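 Rat formalin inflammatory pain model with the phase IIA portion scored. Compounds were given intraperitoneally at 25 mg/kg, using 24–26 animals per group.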

Data set [16] has as its target Voltage-gated inwardly rectifying potassium channel KCNH2 (Homo sapiens, UniProt Q12809). Briefly: Inhibition of human ERG current. The method, boiled down:
(§3)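 Whole-cell patch clamp of HEK cells stably expressing hERG, measuring peak tail currents. A single 1 µM application was used for the screen. The concentration–response used 0.1, 1, 3 and 10 µM against a 0.1% DMSO control, with n = 4 per concentration.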

Another data set deals with hERG (KCNH2) (Homo sapiens, UniProt Q12809). Kind of data set: Inhibition of human ERG current at 1 uM. An outline of the steps: as §3
Data set [17] deals with Cannabinoid receptor 1 (Homo sapiens) (UniProt P21554). Kind of data set: Displacement of radioligand from cannabinoid CB1 receptor at 10 uM.
Sequence of Cannabinoid receptor 1 (Homo sapiens) (P21554 whole entry): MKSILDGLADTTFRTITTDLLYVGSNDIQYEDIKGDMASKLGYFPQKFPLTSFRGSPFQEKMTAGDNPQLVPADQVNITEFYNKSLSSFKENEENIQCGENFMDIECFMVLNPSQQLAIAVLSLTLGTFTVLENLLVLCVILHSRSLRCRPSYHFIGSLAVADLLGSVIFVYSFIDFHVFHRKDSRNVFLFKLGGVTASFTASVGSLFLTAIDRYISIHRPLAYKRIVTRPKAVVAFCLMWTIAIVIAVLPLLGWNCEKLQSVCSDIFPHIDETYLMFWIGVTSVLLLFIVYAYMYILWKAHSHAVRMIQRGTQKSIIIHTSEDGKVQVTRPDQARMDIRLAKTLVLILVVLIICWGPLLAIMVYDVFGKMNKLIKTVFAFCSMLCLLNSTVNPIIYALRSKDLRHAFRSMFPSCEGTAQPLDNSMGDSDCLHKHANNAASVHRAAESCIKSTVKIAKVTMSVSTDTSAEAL
The nature of data set [18]: Displacement of radioligand from voltage-gated sodium channel at 10 uM.
Data set [19] has as its target Mu-type opioid receptor (Homo sapiens) (UniProt P35372). Kind of data set: Displacement of radioligand from mu opioid receptor at 10 uM.
Data set [20] can be described thus: Displacement of radioligand from Voltage-dependent L-type calcium channel at 10 uM.

Sequence of Voltage-dependent L-type calcium channel subunit beta-1/alpha-1B/alpha-2/delta-1 (Q02294 whole entry): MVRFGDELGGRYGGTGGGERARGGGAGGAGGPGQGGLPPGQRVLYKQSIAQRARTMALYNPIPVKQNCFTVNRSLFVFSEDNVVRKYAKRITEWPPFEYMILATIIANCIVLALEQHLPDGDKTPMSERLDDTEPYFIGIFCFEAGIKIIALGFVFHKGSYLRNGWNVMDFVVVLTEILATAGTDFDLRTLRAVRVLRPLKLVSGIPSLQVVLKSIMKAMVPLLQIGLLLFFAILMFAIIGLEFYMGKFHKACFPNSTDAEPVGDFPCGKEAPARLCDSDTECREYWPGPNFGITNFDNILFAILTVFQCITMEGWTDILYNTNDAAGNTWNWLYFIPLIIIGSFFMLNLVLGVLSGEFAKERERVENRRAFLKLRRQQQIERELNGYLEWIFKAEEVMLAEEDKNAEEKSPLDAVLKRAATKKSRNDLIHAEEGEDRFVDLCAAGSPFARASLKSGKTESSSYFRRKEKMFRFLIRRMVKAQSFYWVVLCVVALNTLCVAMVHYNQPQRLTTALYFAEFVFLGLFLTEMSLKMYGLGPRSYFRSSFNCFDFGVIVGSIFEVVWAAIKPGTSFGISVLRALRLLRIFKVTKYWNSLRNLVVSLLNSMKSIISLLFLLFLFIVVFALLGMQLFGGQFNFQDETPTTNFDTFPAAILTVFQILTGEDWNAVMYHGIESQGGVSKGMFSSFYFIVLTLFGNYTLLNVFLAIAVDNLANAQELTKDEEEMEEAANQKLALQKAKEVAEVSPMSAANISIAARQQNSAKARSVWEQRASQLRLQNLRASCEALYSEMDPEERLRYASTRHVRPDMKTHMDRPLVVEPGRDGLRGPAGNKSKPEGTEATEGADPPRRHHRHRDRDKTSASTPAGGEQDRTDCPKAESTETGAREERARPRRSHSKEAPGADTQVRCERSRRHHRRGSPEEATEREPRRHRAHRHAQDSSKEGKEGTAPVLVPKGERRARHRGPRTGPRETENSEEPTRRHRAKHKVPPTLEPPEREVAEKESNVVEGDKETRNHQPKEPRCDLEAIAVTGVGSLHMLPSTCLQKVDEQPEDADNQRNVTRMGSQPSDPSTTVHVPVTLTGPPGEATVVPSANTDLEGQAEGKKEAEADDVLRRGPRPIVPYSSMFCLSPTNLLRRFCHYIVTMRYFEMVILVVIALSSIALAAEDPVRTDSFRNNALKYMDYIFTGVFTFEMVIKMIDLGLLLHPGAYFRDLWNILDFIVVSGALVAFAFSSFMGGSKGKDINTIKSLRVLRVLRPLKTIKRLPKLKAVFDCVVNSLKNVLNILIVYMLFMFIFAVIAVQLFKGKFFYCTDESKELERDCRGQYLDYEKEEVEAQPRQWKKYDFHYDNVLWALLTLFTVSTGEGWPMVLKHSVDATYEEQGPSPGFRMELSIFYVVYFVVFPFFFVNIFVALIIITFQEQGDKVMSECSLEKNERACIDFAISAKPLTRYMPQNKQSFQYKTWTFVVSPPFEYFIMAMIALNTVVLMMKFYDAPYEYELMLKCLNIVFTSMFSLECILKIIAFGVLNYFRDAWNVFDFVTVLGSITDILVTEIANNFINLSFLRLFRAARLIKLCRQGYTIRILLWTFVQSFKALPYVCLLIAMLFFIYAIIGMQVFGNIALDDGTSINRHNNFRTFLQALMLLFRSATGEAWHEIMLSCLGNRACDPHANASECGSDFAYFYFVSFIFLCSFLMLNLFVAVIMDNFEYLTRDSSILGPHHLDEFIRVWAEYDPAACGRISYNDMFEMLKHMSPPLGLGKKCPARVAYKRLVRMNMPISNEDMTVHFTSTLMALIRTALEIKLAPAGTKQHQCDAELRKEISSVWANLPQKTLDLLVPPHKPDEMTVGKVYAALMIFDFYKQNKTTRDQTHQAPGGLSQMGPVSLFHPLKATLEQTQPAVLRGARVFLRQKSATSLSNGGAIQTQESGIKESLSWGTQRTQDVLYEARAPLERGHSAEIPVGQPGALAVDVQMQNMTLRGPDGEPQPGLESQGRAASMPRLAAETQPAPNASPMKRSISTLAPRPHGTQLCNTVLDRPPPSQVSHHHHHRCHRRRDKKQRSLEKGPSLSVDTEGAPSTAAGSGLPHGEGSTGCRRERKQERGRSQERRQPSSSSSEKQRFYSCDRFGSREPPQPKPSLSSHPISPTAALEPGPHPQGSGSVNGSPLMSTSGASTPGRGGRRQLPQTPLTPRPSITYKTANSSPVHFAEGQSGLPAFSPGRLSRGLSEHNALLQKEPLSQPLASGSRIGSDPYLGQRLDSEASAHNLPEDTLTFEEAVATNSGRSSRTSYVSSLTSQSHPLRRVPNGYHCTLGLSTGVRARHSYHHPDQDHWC
Sequence of Voltage-dependent L-type calcium channel subunit beta-1/alpha-1B/alpha-2/delta-1 (P54283 whole entry partner): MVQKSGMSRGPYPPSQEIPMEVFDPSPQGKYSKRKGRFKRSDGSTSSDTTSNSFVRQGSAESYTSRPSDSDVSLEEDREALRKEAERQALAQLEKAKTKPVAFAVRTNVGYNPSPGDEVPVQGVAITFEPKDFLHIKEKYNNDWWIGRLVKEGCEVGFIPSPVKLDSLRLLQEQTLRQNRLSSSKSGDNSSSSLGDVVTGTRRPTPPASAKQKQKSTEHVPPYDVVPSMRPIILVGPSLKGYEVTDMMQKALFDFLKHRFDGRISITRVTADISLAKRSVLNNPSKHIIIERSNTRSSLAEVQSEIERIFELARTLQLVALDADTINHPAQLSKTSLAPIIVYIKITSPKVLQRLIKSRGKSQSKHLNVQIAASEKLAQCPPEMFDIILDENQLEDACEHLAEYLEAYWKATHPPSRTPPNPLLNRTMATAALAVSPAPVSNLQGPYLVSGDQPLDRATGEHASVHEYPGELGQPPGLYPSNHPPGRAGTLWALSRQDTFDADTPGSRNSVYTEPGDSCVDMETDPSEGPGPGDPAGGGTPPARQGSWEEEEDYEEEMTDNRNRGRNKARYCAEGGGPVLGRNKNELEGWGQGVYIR
Sequence of Voltage-dependent L-type calcium channel subunit beta-1/alpha-1B/alpha-2/delta-1 (P54290 25-944 partner limits assumed): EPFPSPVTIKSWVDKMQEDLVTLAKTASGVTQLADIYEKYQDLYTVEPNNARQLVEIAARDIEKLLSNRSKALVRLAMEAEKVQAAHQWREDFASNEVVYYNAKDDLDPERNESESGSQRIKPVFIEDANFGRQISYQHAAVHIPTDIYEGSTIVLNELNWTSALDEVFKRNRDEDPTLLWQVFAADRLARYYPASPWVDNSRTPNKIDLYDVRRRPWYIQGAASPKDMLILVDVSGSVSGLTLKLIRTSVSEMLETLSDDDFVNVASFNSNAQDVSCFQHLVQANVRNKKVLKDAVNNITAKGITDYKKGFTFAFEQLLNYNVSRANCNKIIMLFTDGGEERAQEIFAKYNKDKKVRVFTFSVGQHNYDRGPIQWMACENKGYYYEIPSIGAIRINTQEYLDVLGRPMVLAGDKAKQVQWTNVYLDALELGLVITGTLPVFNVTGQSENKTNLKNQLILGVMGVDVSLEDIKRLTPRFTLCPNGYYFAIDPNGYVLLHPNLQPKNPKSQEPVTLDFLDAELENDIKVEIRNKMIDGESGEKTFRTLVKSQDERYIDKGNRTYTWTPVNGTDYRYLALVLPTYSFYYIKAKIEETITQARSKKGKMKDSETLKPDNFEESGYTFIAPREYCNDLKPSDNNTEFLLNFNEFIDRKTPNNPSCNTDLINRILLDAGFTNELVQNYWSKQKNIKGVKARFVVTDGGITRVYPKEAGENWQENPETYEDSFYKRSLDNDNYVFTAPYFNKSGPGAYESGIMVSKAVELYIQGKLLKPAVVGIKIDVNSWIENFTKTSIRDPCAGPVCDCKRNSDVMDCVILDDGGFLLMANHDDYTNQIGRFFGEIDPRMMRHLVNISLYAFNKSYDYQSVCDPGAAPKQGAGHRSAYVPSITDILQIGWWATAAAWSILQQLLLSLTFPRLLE
Sequence of Voltage-dependent L-type calcium channel subunit beta-1/alpha-1B/alpha-2/delta-1 (P54290 945-1091 partner limits assumed): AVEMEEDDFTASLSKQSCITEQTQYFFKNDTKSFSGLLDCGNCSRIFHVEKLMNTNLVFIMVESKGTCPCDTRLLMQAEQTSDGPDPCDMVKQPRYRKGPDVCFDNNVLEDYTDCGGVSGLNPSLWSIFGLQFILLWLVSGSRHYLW
Sequence of Mu-type opioid receptor (Homo sapiens) (P35372 whole entry): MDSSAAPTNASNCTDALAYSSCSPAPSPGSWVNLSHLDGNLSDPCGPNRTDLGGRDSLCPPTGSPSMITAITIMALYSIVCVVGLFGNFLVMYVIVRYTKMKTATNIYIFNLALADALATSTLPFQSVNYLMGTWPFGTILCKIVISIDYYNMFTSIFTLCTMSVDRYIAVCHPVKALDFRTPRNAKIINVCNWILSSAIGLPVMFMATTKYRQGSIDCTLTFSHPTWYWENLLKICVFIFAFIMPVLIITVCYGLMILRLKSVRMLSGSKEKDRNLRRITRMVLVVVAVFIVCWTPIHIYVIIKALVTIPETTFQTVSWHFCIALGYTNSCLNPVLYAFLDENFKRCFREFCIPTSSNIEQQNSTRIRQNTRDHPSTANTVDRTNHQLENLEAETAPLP

Regarding `Nc1ccc(/C=C/C(=O)N2CCN(C(=O)CCCCC(c3ccccc3)c3ccccc3)CC2)cc1`, the results for the IC50 in data set [1] (HEK293) and in data set [2] were 830 nM and 150 nM, respectively. For the same compound, the Ratio IC50 in the data set filed under Rattus norvegicus [3] stood at 5.5.
Consider `COc1ccc(/C=C/CN2CCN(C(=O)CCCCC(c3ccccc3)c3ccccc3)CC2)cc1`, for which the IC50 in data set [2] was determined as 190 nM.
In the case of `O=C(NC(c1ccccc1)c1ccccc1)N1CCN(C(c2ccccc2)c2ccccc2)CC1`, the IC50 in [1] (HEK293) was 1840 nM. For the same compound, the Ratio IC50 in the data set filed under Rattus norvegicus [3] was found to be 12.
For `O=C(CCCCC(c1ccccc1)c1ccccc1)N1CCN(C/C=C/c2ccccc2)CC1` (stereo in doubt; 5a) [listing 1 of 2 here], the results for the IC50 in data set [1] (HEK293) and in data set [2] were 390 nM and 50 nM, respectively.
As for `O=C(C(c1ccccc1)c1ccccc1)N1CCN(C(c2ccccc2)c2ccccc2)CC1`, the IC50 in data set [2] is over 50000 nM.
Consider `O=C(CCCCC(c1ccccc1)c1ccccc1)N1CCN(C/C=C/c2ccccc2)CC1` (stereo in doubt; 5c) [listing 1 of 2 here], for which the IC50 in [1] (hek293) was determined as 330 nM; in data set [2], 120 nM.
As for `O=C(CCCCC(c1ccccc1)c1ccccc1)N1CCN(C/C=C/c2ccccc2)CC1` (stereo in doubt; 5c) [listing 2 of 2 here], in the data set listed under Rattus norvegicus [3], the Ratio IC50 amounted to 2.8.
`COc1cc(C(=O)N2CCN(CCCCCC(c3ccc(F)cc3)c3ccc(F)cc3)CC2)cc(OC)c1OC`: the IC50 in data set [1] (HEK293) came out at 2840 nM; in data set [2] it was 110 nM. Besides, the AUC(0-inf) amounted to 975 ng·h/mL in data set [4] and 1020 ng·h/mL in [5]. The compound also yielded a bioavailability in data set [6] of 21%. The AUC(0-t) at 8 h is 725 ng·h/mL in data set [7] and 753 ng·h/mL in data set [12]. Further, the CL/F in the data set on Rattus norvegicus [8] is 170 mL/min/kg. In addition, the Vd in [9] is 11.7 L/kg. The highest concentration (Cmax) in data set [10] turned out to be 173 ng/mL; in data set [14], 462 ng/mL. Further, the half-life in data set [11] is 4.5 h; in data set [13], 5 h. In addition, the outcome in the data set on Rattus norvegicus [15] was Active.
On to `COc1ccc(/C=C/C(=O)N2CCN(C(=O)CCCCC(c3ccccc3)c3ccccc3)CC2)cc1`, for which the IC50 amounted to 250 nM in data set [1] (HEK293) and 90 nM in data set [2]. Further, the Ratio IC50 in the data set filed under Rattus norvegicus [3] worked out at 2.8.
Taken in the same sequence, the figures for `O=C(/C=C/c1cccc2c1OCO2)N1CCN(C(=O)CCCCC(c2ccccc2)c2ccccc2)CC1` were 740 nM, 130 nM and 5.7.
For the compound `COc1cc(CN2CCN(C(=O)CCCCC(c3ccc(F)cc3)c3ccc(F)cc3)CC2)cc(OC)c1OC`, the IC50 in data set [2] was 190 nM.
As to `Fc1ccc(C(c2ccc(F)cc2)N2CCN(C/C=C/c3ccccc3)CC2)cc1` [FLUNARIZINE], the IC50 in [1] (HEK293) worked out at 310 nM; in data set [2], 80 nM. In the data set filed under Rattus norvegicus [3], the Ratio IC50 stood at 3.9.
For the compound `COc1cc(C(=O)N2CCN(C(=O)CCCCC(c3ccc(F)cc3)c3ccc(F)cc3)CC2)cc(OC)c1OC`, the IC50 in [2] came out at 540 nM.
In the case of `O=C(CC(c1ccccc1)c1ccccc1)N1CCN(C(c2ccccc2)c2ccccc2)CC1` [Z160], the IC50 was 12200 nM in [1] (HEK293), 110 nM in data set [2] and 7400 nM in [16]. In addition, the total exposure AUC(0-inf) in data set [4] came to 761 ng·h/mL; in data set [5], 1140 ng·h/mL. Besides, in the data set listed under Rattus norvegicus [3], the Ratio IC50 stood at 111. The same compound returned a bioavailability in [6] of 30%. For the same compound, the AUC(0-t) at 8 h in data set [7] was found to be 715 ng·h/mL; in data set [12], 999 ng·h/mL. The compound also showed an inhibition at 1 µM on hERG (KCNH2) of 24.8%. In the data set with Rattus norvegicus [8], the CL/F came out at 164 mL/min/kg. The Vd in data set [9] came out at 5.79 L/kg. Also, the peak concentration (Cmax) in [10] was found to be 235 ng/mL; in data set [14], 771 ng/mL. The half-life was 2.1 h in data set [11] and 3.3 h in data set [13]. The result (in [17]; in data set [18]; in data set [19]; in data set [20]; with Rattus norvegicus [15]) was Active.
Take `O=C(CCCCC(c1ccccc1)c1ccccc1)N1CCN(C/C=C/c2ccccc2)CC1` (stereo in doubt; 5a) [listing 2 of 2 here]: the Ratio IC50 in the data set filed under Rattus norvegicus [3] was found to be 8.
`c1ccc(C(CCCCN2CCN(C(c3ccccc3)c3ccccc3)CC2)c2ccccc2)cc1`: in data set [2], the IC50 came to 20000 nM.
The same measure, in the same setting: next, `O=C(CCC(c1ccccc1)c1ccccc1)N1CCN(C(c2ccccc2)c2ccccc2)CC1`: 23000 nM.
Consider `O=C(CCCC(c1ccccc1)c1ccccc1)N1CCN(C(c2ccccc2)c2ccccc2)CC1`, for which the half-maximal inhibitory concentration (IC50) in data set [2] is over 50000 nM.
`c1ccc(C(CN2CCN(C(c3ccccc3)c3ccccc3)CC2)c2ccccc2)cc1`: in [2], the IC50 was over 50000 nM.
The same measure, in the same setting: for `c1ccc(C(CCCN2CCN(C(c3ccccc3)c3ccccc3)CC2)c2ccccc2)cc1` the value was 6000 nM.
`O=C(CCCCC(c1ccc(F)cc1)c1ccc(F)cc1)N1CCN(C/C=C/c2ccccc2)CC1`: the IC50 is 120 nM in data set [1] (HEK293) and 90 nM in [2]. Moreover, in the data set listed under Rattus norvegicus [3], the Ratio IC50 stood at 1.3.
In the case of `c1ccc(C(CCCCCN2CCN(C(c3ccccc3)c3ccccc3)CC2)c2ccccc2)cc1`, in data set [2], the IC50 stood at 50000 nM.
Take `c1ccc(C(CCN2CCN(C(c3ccccc3)c3ccccc3)CC2)c2ccccc2)cc1`: in data set [2], the IC50 amounted to 5000 nM.
`COc1ccc(CN2CCN(C(c3ccc(F)cc3)c3ccc(F)cc3)CC2)c(OC)c1OC` [LOMERIZINE]: the IC50 in data set [1] (HEK293) was determined as 150 nM. In the data set filed under Rattus norvegicus [3], the Ratio IC50 worked out at 1.7.
Regarding `O=C(CCCCC(c1ccccc1)c1ccccc1)N1CCN(C/C=C/c2cccc3c2OCO3)CC1`, the IC50 in [2] amounted to 190 nM.
On to `O=C(CCCCC(c1ccccc1)c1ccccc1)N1CCN(C(c2ccccc2)c2ccccc2)CC1`, for which the IC50 in data set [2] is 50000 nM.

As a reminder, the IC50 is the midpoint of a concentration-inhibition curve. As a reminder, the AUC(0-inf) is the area under the concentration-time curve extrapolated to infinity. Low values mean low exposure, high ones high exposure. What is called bioavailability is the share of a dose that reaches the circulation, judged against a reference dose that is usually intravenous. High values mean good availability, low ones poor availability. For orientation: AUC(0-t) means the area under the concentration-time curve up to a stated or last time point. A word on the CL/F: it is clearance divided by bioavailability, as obtained after extravascular dosing. One may read the Cmax as the peak of the concentration-time curve. As usually defined, the half-life is the time in which the quantity being followed falls by half. A high value points to slow decline. What is called inhibition is the percentage by which the read-out fell short of the control. The low end stands for a weak effect, the high end for a strong effect.
